Apaf1 activ: activates human Apaf-1 apoptosome; 330,000 tested, 0.31% active; O14727; Apaf-1 apoptosome caspase-3 activation, DEVD-Rh110 fluorescence; active compounds read low; activity change, negative = activation, % at 20 µM;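 active = activity change at or below -40% at 20 µM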
Target sequence (O14727 whole entry, looked up): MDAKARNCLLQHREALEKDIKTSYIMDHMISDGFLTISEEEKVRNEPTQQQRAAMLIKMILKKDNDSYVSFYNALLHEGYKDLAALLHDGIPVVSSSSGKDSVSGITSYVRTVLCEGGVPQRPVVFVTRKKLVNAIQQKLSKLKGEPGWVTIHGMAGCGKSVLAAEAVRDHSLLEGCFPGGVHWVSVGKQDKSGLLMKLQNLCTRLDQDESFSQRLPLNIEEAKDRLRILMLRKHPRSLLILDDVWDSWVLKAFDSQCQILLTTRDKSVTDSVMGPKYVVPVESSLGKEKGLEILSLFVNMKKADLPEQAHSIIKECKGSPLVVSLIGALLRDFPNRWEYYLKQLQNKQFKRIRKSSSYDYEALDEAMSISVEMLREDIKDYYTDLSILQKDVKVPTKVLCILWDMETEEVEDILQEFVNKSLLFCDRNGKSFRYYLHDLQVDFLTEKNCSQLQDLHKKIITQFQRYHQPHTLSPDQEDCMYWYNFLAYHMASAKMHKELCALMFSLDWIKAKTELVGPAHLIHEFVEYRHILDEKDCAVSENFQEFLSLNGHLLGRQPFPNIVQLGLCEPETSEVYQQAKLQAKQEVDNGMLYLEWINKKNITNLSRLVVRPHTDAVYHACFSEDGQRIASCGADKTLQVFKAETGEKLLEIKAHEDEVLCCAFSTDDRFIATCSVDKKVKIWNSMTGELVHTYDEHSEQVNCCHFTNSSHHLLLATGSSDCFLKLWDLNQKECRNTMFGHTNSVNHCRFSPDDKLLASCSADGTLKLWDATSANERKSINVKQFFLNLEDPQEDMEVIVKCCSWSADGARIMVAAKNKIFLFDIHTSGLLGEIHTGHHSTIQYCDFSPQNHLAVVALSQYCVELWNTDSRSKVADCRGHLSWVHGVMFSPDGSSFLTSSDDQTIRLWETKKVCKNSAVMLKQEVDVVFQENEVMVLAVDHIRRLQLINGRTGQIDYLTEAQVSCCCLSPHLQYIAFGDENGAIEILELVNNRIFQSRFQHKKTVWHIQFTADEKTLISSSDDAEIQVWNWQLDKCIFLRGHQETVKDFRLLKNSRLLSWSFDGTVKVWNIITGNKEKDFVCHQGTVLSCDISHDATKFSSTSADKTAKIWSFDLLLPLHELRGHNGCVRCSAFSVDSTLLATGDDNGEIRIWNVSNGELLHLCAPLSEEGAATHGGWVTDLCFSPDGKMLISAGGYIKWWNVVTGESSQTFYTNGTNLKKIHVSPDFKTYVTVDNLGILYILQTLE
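system = biochemical Apaf-1 apoptosome reconstitution | buffer or medium = 20 mM HEPES pH 7.5 with CHAPS, BSA | also added = dATP and cytochrome c as apoptosome triggers, (Z-DEVD)2-Rh110 substrate | incubation = 30 min compound preincubation and 50 min reaction, both room temperature | measured by = fluorescence, 540 nm emission, 480 nm excitation | read-out basis = Caspase-3 cleavage activity downstream of Apaf-1 activation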
Rh110 interf act: Rh110 signal interference in Apaf-1 activator counter-screen. shares compounds with Apaf1 activ. Rh110 fluorescence interference, quenched caspase reaction, Ex480/Em540. fluorescence interference (activity change), % at 20 µM, hits read low. 980 tested, under 10 active. AID 504616;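 active = mean activity change at or below -40% when tested at 20 µM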
Apaf-1 act conf: Apaf-1 (human) activation, single-dose confirmed. shares compounds with Apaf1 activ. reconstituted apoptosome caspase-3 activity, DEVD-Rh110 fluorescence; active compounds read low. activity change, negative = activation, % at 20 µM. 980 tested, 5% active;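 active = mean activity change at or below -40%, meaning activation of 40% or more, at 20 µM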
Starred values were filed as active, the others as inactive; x = no result shown; + = active, no number. Only a sample is shown.

SMILES	Apaf1 activ	Rh110 interf act	Apaf-1 act conf
CCC1Nc2ncnc(N3CCN(c4ccccc4)CC3)c2N(Cc2ccccc2)C1=O (stereo unspecified)	60.3	x	x
O=C(NCCCn1ccnc1)c1cn(Cc2ccc(F)cc2)nn1	-41.0*	4.4	0.1
Cc1cc(N2CCCCC2)nc(N2CCOCC2)n1	-56.7*	5.9	10.4
O=C(O)CC(C(=O)O)N1C(=O)/C(=C/C=C/c2ccco2)SC1=S (stereo unspecified)	85.4	x	x
[O-][n+]1c2ccccc2cc2ccccc21	-386.1*	-8.7	8.8
Cc1cccc(CN2C(=O)c3ccccc3Sc3ccc(C(=O)O)cc32)c1	-52.8*	9.6	12.8
CCCCCCCCCCCCCCCC[N+](C)(C)CCN(Cc1ccc(OC)cc1)c1ncccn1	97.5	x	x
C/C(=N\NC(=O)c1nnn(-c2nonc2N)c1-c1cccs1)c1ccc(C)cc1	-43.8*	8.5	6.9
CCCC(C)NC(=O)c1cc(C(=O)OC)cc([N+](=O)[O-])c1 (stereo unspecified)	-107.8*	-2.4	11.5
CCCCCn1c(NC(=O)c2ccco2)c(S(=O)(=O)c2ccc(C)cc2)c2nc3ccccc3nc21	62.8	x	x
Cc1ccc(C)c(NC(=S)NCCN(C2CCCCC2)C2CCCC2)c1	-73.1*	-1.3	12.6
CCN(CC)c1ccc(N=C2C(=O)Nc3ccccc32)cc1	47.0	x	x
C[C@H](CO)N1C[C@H](C)[C@@H](CN(C)CC2CCCCC2)Oc2c(NC(=O)CCC(F)(F)F)cccc2C1=O	41.2	x	x
COc1ccc(CCN2CCC(Nc3nc4ccccc4n3Cc3ccc(F)cc3)CC2)cc1	55.5	x	x
COc1cc2c(cc1OC)-c1cc3ccc4c(c3c[n+]1CC2)OCO4	73.4	x	x
CCCCCNC(=O)c1cn(CC)c2cc(N3CCN(C)CC3)c(F)cc2c1=O	-72.1*	5.3	13.9
CCN(CC)CCCNc1ccc(-c2nnc(-c3ccc(OCC(C)C)cc3)o2)cn1	41.4	x	x
O=C(NC1(O)C(=O)c2ccccc2C1=O)c1ccc(C(F)(F)F)cc1	96.3	x	x
COc1ccc(/C=N/Nc2cc(N3CCCC3)nc(N3CCCC3)n2)cc1	93.4	x	x
O=C(CCCCCn1c(=O)[nH]c2ccsc2c1=O)N1CCN(C2CCCCC2)CC1	-386.7*	-0.1	1.7
COc1ccccc1/C=C/C(=O)OCC(=O)NC1CCS(=O)(=O)C1 (stereo unspecified)	-77.7*	-5.2	5.2
CC[C@@H](C)[C@@H]1CN([C@@H](C)CN2CCC[C@H]2CN2C(N)=NC[C@H]2CC(C)C)C(=N)N1CCc1ccc(Cl)c(Cl)c1	51.8	x	x
CN1C(C(=O)NCC2CC2)CC2Cn3c(nc4cc5ccccc5cc43)C21 (stereo unspecified)	41.5	x	x
COCCn1c(N)c(C(=O)NCC2CCCO2)c2nc3ccccc3nc21 (stereo unspecified)	75.1	x	x
CNS(=O)(=O)Cc1ccc2[nH]cc(CCN(C)C)c2c1	0.8	x	x
SMILES	Apaf1 activ	Rh110 interf act	Apaf-1 act conf
CCCCN(CCCC)C(=S)N/N=C/c1c(C)[nH]n(-c2ccccc2)c1=O	57.3	x	x
COc1ccc(NC(=O)CSc2nc3c(c(-c4cccs4)c2C#N)CN(C)CC3)cc1OC	66.9	x	x
OC1C(O)C(O)C(O)C(O)C1O (stereo unspecified)	-0.7	x	x
CN(C)Cc1c(C(=O)N/N=C/c2cccc(OCc3c(F)cccc3Cl)c2)nnn1-c1nonc1N	-95.7*	-3.6	11.3
CC1CC2(CCCCC2)N2C(=O)C(=O)c3cccc1c32 (stereo unspecified)	41.0	x	x
O=C(OCC(=O)c1c[nH]c2ccccc12)c1cc(Br)ccc1O	-339.3*	8.0	9.1
O/C=c1\ccc2cccc3nc(C(F)(F)F)nc1c23	79.1	x	x
Cc1ccnc2c1ccc1c(C)ccnc12	44.5	x	x
O=C(N/C(=C\c1ccccc1Cl)C(=O)N1CCOCC1)c1ccc([N+](=O)[O-])cc1	-308.5*	8.8	9.4
C=CC(=O)Nc1ccc(Nc2nc(NC3CCC(N(C)C)CC3)nc3c2ncn3C(C)C)cc1 (stereo unspecified)	45.9	x	x
CN(C)c1cc(Cl)c2nonc2c1N	94.4	x	x
C=C(C)C(=O)Nc1ccc(OC(F)(F)C(F)F)c(NC(=O)C(=C)C)c1	-84.8*	4.1	-20.6
O=C1C(=O)c2c(C(=O)c3ccccc3)coc2-c2ccccc21	55.2	x	x
CN1CCN(C2Cc3cc(F)ccc3Sc3ccc(Cl)cc32)CC1 (stereo unspecified)	-77.7*	7.4	6.8
COC(=O)c1ccccc1-c1c2ccc(=N)cc-2oc2cc(N)ccc12	-332.4*	+	-81.6*
O=C(CCSc1nc(-c2ccco2)cc(C(F)(F)F)n1)NCCN1CCOCC1	-55.7*	3.6	5.4
Cn1c(C(=O)N2CCN(c3nc4ccccc4s3)CC2)cc2sccc21	40.7	x	x
CCN(CC)C(=O)CSc1nc2ccccc2c(=O)n1CC	-176.1*	4.8	5.2
O=C(O)c1ccc(N2C(=O)/C(=C/c3ccc(-c4ccc([N+](=O)[O-])cc4)o3)C=C2c2ccccc2)cc1	51.7	x	x
Cc1cc(C)cc(NC(=S)Nc2cccc3cnccc23)c1	97.6	x	x
O=C(N/N=C\C=C\c1ccc([N+](=O)[O-])o1)c1cccs1	49.0	x	x
O=C(OCC(=O)N1CCCCC1)c1n[nH]c(=O)c2ccccc12	-571.6*	2.4	7.3
O=C1C=C(N2CCOCC2)c2ccccc2C1=O	98.2	x	x
CCN(CC)C(=O)Cn1cc(S(=O)(=O)CC(=O)N2CCOCC2)c2ccccc21	-55.6*	12.3	12.3
CN(CC(=O)Nc1ccc2c(c1)OCCO2)S(=O)(=O)c1cccc2cccnc12	-114.9*	12.9	13.1
SMILES	Apaf1 activ	Rh110 interf act	Apaf-1 act conf
COc1cc(NCCCCCCCN)c2ncccc2c1	94.7	x	x
O=C(O)CCCNc1cc(N2CCN(C(=O)c3ccco3)CC2)c2noc3c2c1C(=O)c1ccccc1-3	59.9	x	x
CC/C(=C(\c1ccccc1)c1ccc(OCCN(C)C)cc1)c1ccccc1	68.8	x	x
Nc1cc2nsnc2cc1Br	98.2	x	x
Cc1cccc2cc(C(c3nnnn3CC3CCCO3)N3CCc4ccccc4C3)c(=O)[nH]c12 (stereo unspecified)	78.6	x	x
CCCCCCSc1ccc(-c2nc3ccc(C)cn3c2NCc2ccccc2)cc1OC	41.5	x	x
COc1ccc(C(=O)N(Cc2ccccc2)c2cccc(C)c2)cc1S(=O)(=O)N1CCOCC1	45.2	x	x
CC1=NN(c2cccc(Cl)c2)C(=O)C1	74.8	x	x
Oc1c(Br)cc(C=Nc2ccc3nc(-c4ccccc4)[nH]c3c2)c(O)c1Br	64.9	x	x
Oc1ccc(-c2csc(-c3c[nH]c4ccccc34)n2)c(O)c1	-275.9*	1.4	0.7
O=[N+]([O-])c1ccc(O)c(C=Nc2cccc3ncccc23)c1	90.5	x	x

Screens from PubChem BioAssay.
